Results from ChEMBL document CHEMBL4004850, “Rational design of reversible inhibitors for trehalose 6-phosphate phosphatases” (Eur J Med Chem, 2017).

Key:
[1] = molecular target: T1, Trehalose-phosphatase (Brugia malayi) (UniProt A8NS89); assay: Inhibition of Brugia malayi T6PP using T6P as substrate assessed as fraction of enzyme unbound with compound by measuring ratio of initial velocities of T6P substrate hydrolysis in presence and absence of compound at 1 mM […] by BioMol green dye based HTS assay
T1 sequence (whole entry): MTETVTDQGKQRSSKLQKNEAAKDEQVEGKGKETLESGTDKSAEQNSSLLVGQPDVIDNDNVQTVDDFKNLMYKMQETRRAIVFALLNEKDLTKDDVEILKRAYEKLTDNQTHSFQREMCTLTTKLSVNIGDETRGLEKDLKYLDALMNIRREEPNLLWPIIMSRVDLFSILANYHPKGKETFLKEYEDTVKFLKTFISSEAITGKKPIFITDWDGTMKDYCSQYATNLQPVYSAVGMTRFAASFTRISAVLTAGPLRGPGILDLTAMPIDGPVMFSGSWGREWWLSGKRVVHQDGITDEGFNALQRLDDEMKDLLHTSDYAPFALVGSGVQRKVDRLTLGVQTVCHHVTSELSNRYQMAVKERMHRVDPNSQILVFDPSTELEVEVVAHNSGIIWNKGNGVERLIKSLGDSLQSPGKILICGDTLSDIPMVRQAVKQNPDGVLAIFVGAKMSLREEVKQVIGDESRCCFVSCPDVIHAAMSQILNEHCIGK

[2] = system: Ascaris suum; assay: Inhibition of Ascaris suum T6PP using T6P as substrate assessed as fraction of enzyme unbound with compound by measuring ratio of initial velocities of T6P substrate hydrolysis in presence and absence of compound at 1 mM after 5 mins by BioMol green dye based HTS assay
How it was run: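 T6P is at half saturation ([T6P] = Km), with and without 1 mM inhibitor, at 25 °C. Released phosphate is detected with dye (30 min incubation) by A625. The reported value is V_I/V, the initial-velocity ratio.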

[3] = system: Shigella boydii; assay: Inhibition of Shigella boydii T6PP using T6P as substrate assessed as fraction of enzyme unbound with compound by measuring ratio of initial velocities of T6P substrate hydrolysis in presence and absence of compound at 1 mM after 5 mins by BioMol green dye based HTS assay
How it was run: (§1)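 Freshly purified St-T6PP or Sb-T6PP (5–25 nM) in 50 mM Hepes pH 7.5, 25 mM NaCl, 2 mM MgCl₂, 5% glycerol at 25 °C. T6P at half saturation (Km) for each enzyme. Hydrolysis rate was compared with and without 1 mM inhibitor; phosphate read at 625 nm after 30 min incubation. The ratio VI/V gives the fraction of enzyme not inhibitor-bound.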

[4] = system: Salmonella enterica subsp. enterica serovar Typhimurium; assay: Inhibition of Salmonella typhimurium T6PP using T6P as substrate assessed as fraction of enzyme unbound with compound by measuring ratio of initial velocities of T6P substrate hydrolysis in presence and absence of compound at 1 mM after 5 mins by BioMol green dye based HTS assay; how it was run: as §1
[5] = molecular target: T2, Trehalose-phosphatase (Brugia malayi, UniProt A8NS89); assay: Competitive inhibition of Brugia malayi T6PP using T6P as substrate by Lineweaver-Burk plot analysis
T2 sequence (A8NS89 whole entry): T1 sequence (whole entry)
How it was run: (§2)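 Continuous phosphate-release assay (EnzChek, MESG/purine nucleoside phosphorylase) at 25 °C. Initial velocities of T6P hydrolysis by T6PP were taken at varied T6P with inhibitor at 0, Ki and 2×Ki. Km and Vmax come from double-reciprocal plots.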

[6] = Inhibition of Ascaris suum T6PP using T6P as substrate by Lineweaver-Burk plot analysis
[7] = Inhibition of Shigella boydii T6PP using T6P as substrate by Lineweaver-Burk plot analysis; how it was run: as §2
[8] = Inhibition of Salmonella typhimurium T6PP using T6P as substrate by Lineweaver-Burk plot analysis; parameters: species or system Salmonella enterica subsp. enterica serovar Typhimurium; how it was run: as §2
[9] = system: Ascaris suum; assay: Inhibition of Ascaris suum T6PP assessed as Vmax for substrate using T6P as substrate by Lineweaver-Burk plot analysis; how it was run: as §2
[10] = system: Ascaris suum; assay: Inhibition of Ascaris suum T6PP assessed as Km for substrate using T6P as substrate by Lineweaver-Burk plot analysis; how it was run: as §2
[11] = system: Shigella boydii; assay: Inhibition of Shigella boydii T6PP assessed as Vmax for substrate using T6P as substrate by Lineweaver-Burk plot analysis; how it was run: as §2
[12] = system: Shigella boydii; assay: Inhibition of Shigella boydii T6PP assessed as Km for substrate using T6P as substrate by Lineweaver-Burk plot analysis; how it was run: as §2

| Compound | Ratio [1] | Ratio [2] | Ratio [3] | Ratio [4] | Ki [5] [µM] | Ki [6] [µM] | Ki [7] [µM] | Ki [8] [µM] | Vmax [9] [µM/s] | Km [10] [µM] | Vmax [11] [µM/s] | Km [12] [µM] |
| --- | --- | --- | --- | --- | --- | --- | --- | --- | --- | --- | --- | --- |
| O=S(=O)(O)OC[C@H]1O[C@@H](Oc2ccc(CO)cc2)[C@H](O)[C@@H](O)[C@@H]1O | 0.68 | 0.76 | 0.67 | 0.79 |  |  |  |  |  |  |  |  |
| O=S(=O)(O)OC[C@H]1O[C@@H](Oc2ccc(F)c(F)c2)[C@H](O)[C@@H](O)[C@@H]1O | 0.74 | 0.88 | 0.92 | 0.89 |  |  |  |  |  |  |  |  |
| COc1cc(C=O)cc(OC)c1O[C@@H]1O[C@H](COS(=O)(=O)O)[C@@H](O)[C@H](O)[C@H]1O | 0.55 | 0.94 | 1 | 0.96 |  |  |  |  |  |  |  |  |
| OC[C@H]1O[C@@H](Nc2ccccc2)[C@H](O)[C@@H](O)[C@@H]1O | 1 | 0.97 | 0.92 | 0.77 |  |  |  |  |  |  |  |  |
| O=S(=O)(O)OC[C@H]1O[C@H](O[C@H]2O[C@H](CO)[C@@H](O)[C@H](O)[C@H]2O)[C@H](O)[C@@H](O)[C@@H]1O | 0.13 | 0.21 | 0.22 | 0.01 | 80 | 50 | 330 | 180 |  |  |  |  |
| OC[C@H]1O[C@H](Oc2ccccc2)[C@H](O)[C@@H](O)[C@@H]1O | 0.96 | 0.97 | 0.86 | 1 |  |  |  |  |  |  |  |  |
| O=S(=O)(O)OC[C@H]1O[C@@H](Oc2ccccc2CO)[C@H](O)[C@@H](O)[C@@H]1O | 0.89 | 0.9 | 0.85 | 0.73 |  |  |  |  |  |  |  |  |
| OC[C@H]1O[C@H](O[C@H]2O[C@H](CO)[C@@H](O)[C@H](O)[C@H]2O)[C@H](O)[C@@H](O)[C@@H]1O [TREHALOSE] | 0.98 | 0.97 | 1.01 | 0.88 | > 10000 |  |  |  |  |  |  |  |
| O=S(=O)(O)OC[C@H]1O[C@H](O)[C@H](O)[C@@H](O)[C@@H]1O | 0.93 | 0.94 | 0.75 | 0.84 |  |  |  |  |  |  |  |  |
| O=S(=O)(O)OC[C@H]1O[C@@H](n2cc(-c3ccccc3)nn2)[C@H](O)[C@@H](O)[C@@H]1O | 0.98 | 0.76 | 0.9 | 0.97 |  |  |  |  |  |  |  |  |
| CC(=O)Nc1ccc(O[C@@H]2O[C@H](COS(=O)(=O)O)[C@@H](O)[C@H](O)[C@H]2O)cc1 | 0.87 | 0.9 | 0.88 | 0.85 |  |  |  |  |  |  |  |  |
| CO[C@H]1O[C@H](COS(=O)(=O)O)[C@@H](O)[C@H](O)[C@H]1OCc1ccccc1 | 0.53 | 0.96 | 1 | 0.95 |  |  |  |  |  |  |  |  |
| O=S(=O)(O)OC[C@H]1O[C@@H](Oc2ccc(-c3ccccc3)cc2)[C@H](O)[C@@H](O)[C@@H]1O | 0.58 | 0.9 | 0.84 | 0.85 |  | 1800 |  |  | 0.436 | 290 |  |  |
| NS(=O)(=O)OCc1cccc(N[C@@H]2O[C@H](CO)[C@@H](O)[C@H](O)[C@H]2O)c1 | 1.05 | 0.96 | 0.85 | 1 |  |  |  |  |  |  |  |  |
| OC[C@H]1O[C@@H](NC(=S)Nc2ccccc2)[C@H](O)[C@@H](O)[C@@H]1O | 0.99 | 0.81 | 0.92 | 1.09 |  |  |  |  |  |  |  |  |
| CCCCCCc1ccc(O[C@@H]2O[C@H](COS(=O)(=O)O)[C@@H](O)[C@H](O)[C@H]2O)cc1 |  |  |  |  | 200 | 200 | 140 | > 400 |  |  | 0.534 | 231 |
| CO[C@H]1O[C@H](COS(=O)(=O)O)[C@@H](OCc2ccccc2)[C@H](O)[C@H]1O | 0.68 | 0.99 | 0.95 | 0.97 |  |  |  |  |  |  |  |  |
